In ChEMBL document CHEMBL4382238, “Synthesis of isatin based N1-alkylated 3-β-C-glycoconjugated-oxopropylidene oxindoles as potent antiplasmodial agents” (Eur J Med Chem, 2019):

Tests used:
[1] = test system: Plasmodium falciparum; experiment: Antiplasmodial activity against chloroquine-sensitive Plasmodium falciparum 3D7 asynchronous cultures infected in human erythrocytes after 72 hrs by SYBR green1 staining based fluorescence assay; assay type: functional, organism-based; settings: 3D7, 72 h
Summary of the method: (§1)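 Parasites kept in human erythrocytes at 5% hematocrit in RPMI-1640 (HEPES) with 0.5% AlbuMaxII, 0.2% glucose, bicarbonate, 15 µM hypoxanthine, 37 °C CO2. Two-fold serial dilutions spanning […]; asynchronous culture at 0.8-1% parasitaemia, 1% haematocrit; 72 h, 37 °C. Lytic buffer with SYBR Green (1x final), 2 h dark, RT; Ex 485/Em 535 nm. IC50 from DNA signal versus drug-free controls; at least duplicate determinations.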

[2] = Cytotoxicity against African green monkey Vero cells measured after 72 hrs by resazurin assay; assay type: cell-based; settings: chlorocebus sabaeus
Summary of the method: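 VERO monkey kidney cells grown in MEM with 15% FBS under 5% CO2 at 37 °C. Cells exposed to serial drug dilutions for three days. 10% resazurin then added as viability marker. Fluorescence read at excitation 530 ± 25 nm and emission 590 ± 25 nm to calculate median cytotoxic concentration (CC50). Values are the average of at least duplicate determinations.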

[3] = Selectivity index, ratio of CC50 for African green monkey Vero cells to IC50 for chloroquine-resistant Plasmodium falciparum K1 asynchronous cultures infected in human erythrocytes; assay type: toxicity, cell-based; settings: read-out: Ratio CC50/IC50
[4] = test system: Plasmodium falciparum; experiment: Antiplasmodial activity against chloroquine-resistant Plasmodium falciparum K1 asynchronous cultures infected in human erythrocytes after 72 hrs by SYBR green1 staining based fluorescence assay; assay type: functional, organism-based; settings: K1, 72 h; summary of the method: as §1
[5] = Selectivity index, ratio of CC50 for African green monkey Vero cells to IC50 for chloroquine-sensitive Plasmodium falciparum 3D7 asynchronous cultures infected in human erythrocytes; assay type: toxicity, cell-based; settings: read-out: Ratio CC50/IC50

| Structure (SMILES) | IC50 [1] [µM] | CC50 at 72 h [2] [µM] | selectivity ratio [3] | IC50 [4] [µM] | selectivity ratio [5] |
| --- | --- | --- | --- | --- | --- |
| CC(=O)OC[C@H]1O[C@@H](CC(=O)/C=C2\C(=O)N(CCc3ccccc3)c3ccccc32)[C@H](OC(C)=O)[C@@H](OC(C)=O)[C@@H]1OC(C)=O | 0.95 | 64.7 | 86.2 | 0.75 | 68.1 |
| CC(=O)OC[C@H]1O[C@@H](CC(=O)/C=C2\C(=O)N(Cc3ccc(F)cc3)c3ccc(Cl)cc32)[C@H](OC(C)=O)[C@@H](OC(C)=O)[C@@H]1OC(C)=O | 0.32 | 107 | 429 | 0.25 | 335 |
| CC(=O)OC[C@H]1O[C@@H](CC(=O)/C=C2\C(=O)N(Cc3ccccc3)c3ccc(Cl)cc32)[C@H](OC(C)=O)[C@@H](OC(C)=O)[C@@H]1OC(C)=O | 0.26 | 91.2 | 294 | 0.31 | 351 |
| CC(=O)OC[C@H]1O[C@@H](CC(=O)CC2(O)C(=O)Nc3ccc(Cl)cc32)[C@H](OC(C)=O)[C@@H](OC(C)=O)[C@@H]1OC(C)=O (stereo partly drawn) | > 5 |  |  | > 5 |  |
| CC(=O)OC[C@H]1O[C@@H](CC(=O)/C=C2\C(=O)N(Cc3ccccc3)c3ccccc32)[C@H](OC(C)=O)[C@@H](OC(C)=O)[C@@H]1OC(C)=O | 0.77 | 71.2 | 245 | 0.29 | 92.4 |
| CC(=O)OC[C@H]1O[C@@H](CC(=O)CC2(O)C(=O)N(CCc3ccccc3)c3ccc(Cl)cc32)[C@H](OC(C)=O)[C@@H](OC(C)=O)[C@@H]1OC(C)=O (stereo partly drawn) | > 5 |  |  | > 5 |  |
| CCCCN1C(=O)/C(=C\C(=O)C[C@@H]2O[C@H](COC(C)=O)[C@@H](OC(C)=O)[C@H](OC(C)=O)[C@H]2OC(C)=O)c2ccccc21 | 2.61 | 126 | 68.2 | 1.84 | 48.1 |
| CCCN1C(=O)C(O)(CC(=O)C[C@@H]2O[C@H](COC(C)=O)[C@@H](OC(C)=O)[C@H](OC(C)=O)[C@H]2OC(C)=O)c2cc(Cl)ccc21 (stereo partly drawn) | > 5 |  |  | > 5 |  |
| CC(=O)OC[C@H]1O[C@@H](CC(=O)CC2(O)C(=O)N(Cc3ccc(F)cc3)c3ccccc32)[C@H](OC(C)=O)[C@@H](OC(C)=O)[C@@H]1OC(C)=O (stereo partly drawn) | > 5 |  |  | > 5 |  |
| CC(=O)OC[C@H]1O[C@@H](CC(=O)CC2(O)C(=O)N(Cc3cccc(C)c3)c3ccc(Cl)cc32)[C@H](OC(C)=O)[C@@H](OC(C)=O)[C@@H]1OC(C)=O (stereo partly drawn) | > 5 |  |  | > 5 |  |
| CCCN1C(=O)/C(=C\C(=O)C[C@@H]2O[C@H](COC(C)=O)[C@@H](OC(C)=O)[C@H](OC(C)=O)[C@H]2OC(C)=O)c2ccccc21 | 3.59 | 125 | < 24.9 | > 5 | 34.7 |
| CC(=O)OC[C@H]1O[C@@H](CC(=O)CC2(O)C(=O)N(Cc3ccc(F)cc3)c3ccc(Cl)cc32)[C@H](OC(C)=O)[C@@H](OC(C)=O)[C@@H]1OC(C)=O (stereo partly drawn) | 3.54 |  |  | 2.26 |  |
| CC(=O)OC[C@H]1O[C@@H](CC(=O)/C=C2\C(=O)N(Cc3ccc(Br)cc3)c3ccccc32)[C@H](OC(C)=O)[C@@H](OC(C)=O)[C@@H]1OC(C)=O | 0.23 | 76.5 | 95.7 | 0.8 | 333 |
| CC(=O)OC[C@H]1O[C@@H](CC(=O)/C=C2\C(=O)N(Cc3ccc(Br)cc3)c3ccc(Cl)cc32)[C@H](OC(C)=O)[C@@H](OC(C)=O)[C@@H]1OC(C)=O | 0.24 | 93.3 | 622 | 0.15 | 389 |
| CC(=O)OC[C@H]1O[C@@H](CC(=O)/C=C2\C(=O)N(Cc3cccc(C)c3)c3ccc(Cl)cc32)[C@H](OC(C)=O)[C@@H](OC(C)=O)[C@@H]1OC(C)=O | 0.17 | 91 | 87.5 | 1.04 | 535 |
| CCCN1C(=O)/C(=C\C(=O)C[C@@H]2O[C@H](COC(C)=O)[C@@H](OC(C)=O)[C@H](OC(C)=O)[C@H]2OC(C)=O)c2cc(Cl)ccc21 | 1.18 | 95.5 | 239 | 0.4 | 81 |
| CCCCN1C(=O)C(O)(CC(=O)C[C@@H]2O[C@H](COC(C)=O)[C@@H](OC(C)=O)[C@H](OC(C)=O)[C@H]2OC(C)=O)c2cc(Cl)ccc21 (stereo partly drawn) | > 5 |  |  | > 5 |  |

| Structure (SMILES) | IC50 [1] [µM] | CC50 at 72 h [2] [µM] | selectivity ratio [3] | IC50 [4] [µM] | selectivity ratio [5] |
| --- | --- | --- | --- | --- | --- |
| CC(=O)OC[C@H]1O[C@@H](CC(=O)/C=C2\C(=O)Nc3ccc(Cl)cc32)[C@H](OC(C)=O)[C@@H](OC(C)=O)[C@@H]1OC(C)=O | 2.68 | 122 | 48.4 | 2.52 | 45.5 |
| CCCCN1C(=O)C(O)(CC(=O)C[C@@H]2O[C@H](COC(C)=O)[C@@H](OC(C)=O)[C@H](OC(C)=O)[C@H]2OC(C)=O)c2ccccc21 (stereo partly drawn) | > 5 |  |  | > 5 |  |
| CC(=O)OC[C@H]1O[C@@H](CC(=O)/C=C2\C(=O)N(CCc3ccccc3)c3ccc(Cl)cc32)[C@H](OC(C)=O)[C@@H](OC(C)=O)[C@@H]1OC(C)=O | 0.11 | 93 | 98.9 | 0.94 | 845 |
| CC(=O)OC[C@H]1O[C@@H](CC(=O)CC2(O)C(=O)N(Cc3ccc(Br)cc3)c3ccc(Cl)cc32)[C@H](OC(C)=O)[C@@H](OC(C)=O)[C@@H]1OC(C)=O (stereo partly drawn) | > 5 |  |  | 4.81 |  |
| CC(=O)OC[C@H]1O[C@@H](CC(=O)CC2(O)C(=O)N(Cc3ccc(Br)cc3)c3ccccc32)[C@H](OC(C)=O)[C@@H](OC(C)=O)[C@@H]1OC(C)=O (stereo partly drawn) | > 5 |  |  | > 5 |  |
| CC(=O)OC[C@H]1O[C@@H](CC(=O)CC2(O)C(=O)N(Cc3cccc(C)c3)c3ccccc32)[C@H](OC(C)=O)[C@@H](OC(C)=O)[C@@H]1OC(C)=O (stereo partly drawn) | > 5 |  |  | > 5 |  |
| CC(=O)OC[C@H]1O[C@@H](CC(=O)CC2(O)C(=O)Nc3ccccc32)[C@H](OC(C)=O)[C@@H](OC(C)=O)[C@@H]1OC(C)=O (stereo partly drawn) | > 5 |  |  | > 5 |  |
| CCCN1C(=O)C(O)(CC(=O)C[C@@H]2O[C@H](COC(C)=O)[C@@H](OC(C)=O)[C@H](OC(C)=O)[C@H]2OC(C)=O)c2ccccc21 (stereo partly drawn) | > 5 |  |  | > 5 |  |
| CC(=O)OC[C@H]1O[C@@H](CC(=O)CC2(O)C(=O)N(CCc3ccccc3)c3ccccc32)[C@H](OC(C)=O)[C@@H](OC(C)=O)[C@@H]1OC(C)=O (stereo partly drawn) | > 5 |  |  | > 5 |  |
| CC(=O)OC[C@H]1O[C@@H](CC(=O)/C=C2\C(=O)N(Cc3ccc(F)cc3)c3ccccc32)[C@H](OC(C)=O)[C@@H](OC(C)=O)[C@@H]1OC(C)=O | 0.47 | 119 | 100 | 1.19 | 253 |
| CC(=O)OC[C@H]1O[C@@H](CC(=O)/C=C2\C(=O)Nc3ccccc32)[C@H](OC(C)=O)[C@@H](OC(C)=O)[C@@H]1OC(C)=O | 4.27 | 127 | < 25.4 | > 5 | 29.8 |
| CC(=O)OC[C@H]1O[C@@H](CC(=O)CC2(O)C(=O)N(Cc3ccccc3)c3ccccc32)[C@H](OC(C)=O)[C@@H](OC(C)=O)[C@@H]1OC(C)=O (stereo partly drawn) | > 5 |  |  | > 5 |  |
| CCCCN1C(=O)/C(=C\C(=O)C[C@@H]2O[C@H](COC(C)=O)[C@@H](OC(C)=O)[C@H](OC(C)=O)[C@H]2OC(C)=O)c2cc(Cl)ccc21 | 0.18 | 88.9 | 404 | 0.22 | 494 |
| CC(=O)OC[C@H]1O[C@@H](CC(=O)CC2(O)C(=O)N(Cc3ccccc3)c3ccc(Cl)cc32)[C@H](OC(C)=O)[C@@H](OC(C)=O)[C@@H]1OC(C)=O (stereo partly drawn) | > 5 |  |  | > 5 |  |
| CC(=O)OC[C@H]1O[C@@H](CC(=O)/C=C2\C(=O)N(Cc3cccc(C)c3)c3ccccc32)[C@H](OC(C)=O)[C@@H](OC(C)=O)[C@@H]1OC(C)=O | 0.53 | 72.5 | 242 | 0.3 | 137 |
| CCN(CC)CCCC(C)Nc1ccnc2cc(Cl)ccc12 (stereo not drawn) [CHLOROQUINE] |  | > 500 |  |  |  |
